From PubChem
LEDGF integ inh: blocks HIV-1 LEDGF/p75-dependent DNA integration; TR-FRET IN-LEDGF/p75 DNA integration, Eu/Cy5; inhibition, % at 3.7 µM; hit rate 0.64% among 370,000; AID 743269;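 active = inhibition above the screen-wide mean plus 3 SD, cut at about 13% in these data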;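 also: signal is the Cy5 over europium emission ratio at 671 and 618 nm; 0% = plate median of compound wells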
UHRF1 binding: human UHRF1 methylated DNA binding inhibitors | AID 687016 | hit rate 0.75% among 370,000 | inhibition, % at 4.4 µM | UHRF1 binding to methylated oligo, TR-FRET | Q96T88; in the data active = inhibition above about 21%;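 also: UHRF1 SRA domain binding a hemimethylated CpG hairpin DNA probe; 0% = median of test compound wells and 100% = reference inhibitor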
TCR CD3 inh: blocks the human TCR-CD3 interaction | hit rate 0.37% among 360,000 | inhibition, % at 9.4 µM | TAMRA-labeled TCR probe fluorescence, biochemical; in the data active = inhibition above about 19%;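 also: recombinant mutant TCR 2C K166C tagged with TAMRA read by polarization; 0% = receptor in buffer alone and 100% = receptor with positive control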
MBD2 DNA inh: blocks human MBD2 binding to methylated DNA | Q9UBB5 | TR-FRET, MBD2 binding to methylated oligonucleotide | inhibition, % at 4.4 µM | hit rate 0.31% among 370,000 | AID 686964; in the data active = inhibition above about 13%
ARFGAP1 inhibitor: inhibitors of rat ARFGAP1. Arfgap1-stimulated ARF1 GTP hydrolysis, GDP FP detection. inhibition, % at 16.5 µM. hit rate 0.26% among 360,000. AID 651572;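 active = inhibition above a per-plate limit, mean inhibition of low control wells plus 3 SD, cut at about 25% in these data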;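 also: 0% = DMSO wells with enzyme and 100% = wells lacking Arfgap1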
Target sequence (Q62848 1-136 limits assumed): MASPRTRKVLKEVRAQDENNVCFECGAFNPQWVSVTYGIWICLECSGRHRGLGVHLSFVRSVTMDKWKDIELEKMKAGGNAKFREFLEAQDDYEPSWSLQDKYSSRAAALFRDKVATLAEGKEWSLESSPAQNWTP
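Material: rat Arfgap1 catalytic domain, aa 1-136; also added: human ARF1(Δ1-17)-GTP substrate; compound dosing: one concentration, 16.5 µM, DMSO 1.26%; incubation: GTP hydrolysis reaction 2 h at 25 °C; measured by: Tracer-displacement fluorescence polarization with EDTA stop, 620/688 nm; evaluation: % inhibition from polarization; repeats: one replicate per compound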
ASAP1 GAP inh: blocks human ASAP1-stimulated Arf1 GTP hydrolysis; Q9ULH1; GDP FP detection; inhibition, % at 16.5 µM; hit rate 0.19% among 360,000; AID 624377; in the data active = inhibition above about 25%;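 also: 0% = vehicle with enzyme and substrate and 100% = no enzyme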
Target sequence (Q9ULH1 325-724 limits assumed): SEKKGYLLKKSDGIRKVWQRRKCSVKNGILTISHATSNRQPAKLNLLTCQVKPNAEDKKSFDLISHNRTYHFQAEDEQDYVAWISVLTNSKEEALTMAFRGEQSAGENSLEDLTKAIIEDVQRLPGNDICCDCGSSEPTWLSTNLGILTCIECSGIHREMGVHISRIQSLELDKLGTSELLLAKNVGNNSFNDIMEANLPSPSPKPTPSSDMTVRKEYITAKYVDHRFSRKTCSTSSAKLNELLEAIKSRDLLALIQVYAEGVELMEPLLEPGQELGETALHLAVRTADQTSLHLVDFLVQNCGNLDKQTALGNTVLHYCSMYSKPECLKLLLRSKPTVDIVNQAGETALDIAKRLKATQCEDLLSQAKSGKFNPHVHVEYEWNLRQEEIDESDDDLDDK
* hit, by the source's call; x = not tested or not shown; ! = not confirmed by another sample. Sampled rows, rich in hits. Any-hit rate of the full collection: about 2%.

SMILES	LEDGF integ inh	UHRF1 binding	TCR CD3 inh	MBD2 DNA inh	ARFGAP1 inhibitor	ASAP1 GAP inh
Nc1ccn([C@@H]2O[C@H](C(=O)N[C@H](CO)c3ccccc3)[C@@H](O)[C@H]2O)c(=O)n1	-2.0	-1.3	-6.0	-1.1	-7.5	-7.4
Nc1nnc(CC(=O)N/N=C/c2cc([N+](=O)[O-])cc(Br)c2O)s1	-3.3	-3.9	33.7*	-7.8	-13.9	4.4
C[C@H]1CN([C@@H](C)CO)C(=O)CCCn2nncc2CO[C@H]1CN(C)C(=O)NC1CCCCC1	1.3	-1.6	3.2	-1.5	-13.6	-1.9
Cn1ncc(Cl)c1C(=O)NCC1CCCO1 (configuration not stated)	-2.6	-2.4	9.1	-4.7	-0.5	-12.1
COc1cccc(OC)c1C(=O)Oc1ccc2c(c1)O/C(=C\c1ccncc1)C2=O	-0.3	36.6*	-0.8	-4.8	5.1	7.4
COc1cc(NC(=O)c2cc3cccc(OC)c3o2)cc(C(=O)Nc2cccc(C(F)(F)F)c2)c1	-2.5	0.6	44.7*	-7.3	6.2	6.9
CCc1ccc(OC2(C)CCN(Cc3ccc4c(c3)OCCO4)C2)cc1 (configuration not stated)	-2.9	-1.0	-1.6	-1.9	2.7	-4.5
COCC(C)n1c(C)cc(C(=O)COC(=O)CCc2nc3ccccc3c(=O)[nH]2)c1C (configuration not stated)	0.4	26.0*	4.5	1.1	-0.2	-3.5
COCCNC(=O)CN(C(=O)Cn1nnc2ccccc21)c1ccc(F)c(Cl)c1	-0.1	81.5*	-8.8	9.8	-6.9	2.5
CCS(=O)(=O)NCC(c1cccnc1)N1CCN(c2ccccc2)CC1 (configuration not stated)	1.6	4.0	-6.7	-4.2	-4.2	-8.0
COc1ccccc1-c1ccc(/C=C2/C=C(C)OC2=O)o1	9.7	-3.3	1.4	0.9	7.3	15.4
O=C(Nc1ccc(NC(=O)c2ccco2)c(Cl)c1)c1ccccc1	-3.0	41.7*	-10.5	2.9	-9.1	9.9
C=CCN1C(=O)[C@@H](CC(=O)N2CCCCC2)[C@]2(C(=O)OC)CCCCC=C12	-0.8	2.2	x	-2.7	x	x
CC1(C)NC(=O)N(CCOCCOc2ccccc2-c2ccccc2)C1=O	-1.5	27.8*	5.3	0.7	-1.8	0.2
CN1CCN(S(=O)(=O)c2cccc(C#N)c2)C(c2ccccc2)C1 (configuration not stated)	-1.3	20.4	3.7	1.5	-5.3	-9.4
CCCc1cc(=O)oc2cc(C)c(CN3CCCC3)c(O)c12	13.4*	9.5	5.8	7.3	-2.9	-3.4
O=C(CSc1ccc(Cl)cc1)N1CCN(c2ccc(Cl)cc2[N+](=O)[O-])CC1	-0.8	21.9*	7.3	0.1	-0.5	-0.5
NS(=O)(=O)c1cccnc1Nc1c(Cl)cccc1Cl	-1.7	20.9*	0.0	1.3	-14.2	6.7
COc1ccccc1Cc1c(C(C)(C)C)nc2c(C)cc(Br)cn12	-0.3	22.9*	-3.5	2.4	0.0	2.6
COc1ccccc1C(=O)NC(CCSC)C(=O)OCC(=O)N1CCN(S(=O)(=O)c2ccc(C)cc2)CC1 (configuration not stated)	-1.7	-2.6	4.2	-5.7	4.1	3.9
Cc1nnn(C23CC4CC(CC(CC(=O)Nc5ccc(C)c(Cl)c5)(C4)C2)C3)n1	0.6	27.0*	-5.2	2.3	2.0	7.2
CCCN(C)C1CN(Cc2cn(Cc3cccc(Cl)c3)nn2)S(=O)(=O)C1 (configuration not stated)	-2.8	10.0	-6.7	7.1	-4.9	1.1
O=C(NCc1ccccn1)c1ccc(-c2ccccc2)cc1	-12.3	0.2	-0.8	1.7	4.2	-12.6
COc1ccc(/C=N/NC(=O)c2ccccc2OC)cc1COc1ccccc1[N+](=O)[O-]	2.4	-3.7	3.6	0.6	2.8	6.4
O=C(NNC(=S)NC(=O)c1ccccc1)c1ccc([N+](=O)[O-])cc1	-2.1	-3.2	6.3	-1.9	-1.5	-8.6
SMILES	LEDGF integ inh	UHRF1 binding	TCR CD3 inh	MBD2 DNA inh	ARFGAP1 inhibitor	ASAP1 GAP inh
Fc1ccccc1CNc1ccc(Cl)c(Cl)c1	-2.9	25.3*	3.7	1.4	15.2	11.3
O=C1/C(=C/c2cccs2)CCC/C1=C\c1cccs1	19.8*	8.8	0.3	0.6	-3.4	-2.0
COc1ccc(CNC(=O)COC(=O)c2ccc(OCc3c(C)noc3C)cc2)cc1OC	-2.3	-2.8	4.1	-10.8	1.1	-8.6
COc1ccccc1N1CCN(S(=O)(=O)c2ccc3nc(-c4ccccc4)[nH]c3c2)CC1	-1.6	2.1	-3.9	1.6	6.1	-12.1
COC(=O)[C@]12C[C@H](CC(=O)NCCc3ccccc3OC)C(=O)N(Cc3ccco3)C1=C[C@H](COCc1ccccc1)O[C@@H]2C	2.8	2.2	x	6.1	x	x
Cc1cccc(NC(=O)c2ncn3c2C(=O)N[C@H](C)C3)c1	-6.4	-3.2	5.7	1.2	-5.3	-3.8
OC1(Cc2ccccc2)CCN(c2ncnc3sccc23)CC1	2.1	2.2	x	-2.1	x	x
Cc1c(F)cccc1NC(=O)CCC(=O)O	1.1	-1.4	0.7	0.0	4.8	2.3
CCOc1ccc(/C=N/Nc2ccccn2)cc1OC	2.1	47.1*	3.2	-2.2	2.0	12.2
COc1ccc(-c2cc(C(=O)Nc3cc(OC)cc(C(=O)Nc4cccc(C(F)(F)F)c4)c3)[nH]n2)cc1	5.5	1.1	68.3*!	-1.0	19.2	-1.2
COC(=O)/C=C1\OC(C2CC2)c2ccccc21 (configuration not stated)	2.0	-0.2	6.7	1.9	9.8	-11.4
O=C1NCCN(CC2CCN(CCc3ccc(Cl)c(Cl)c3)CC2)C1=O	8.4	24.0*	-4.9	11.4	-0.7	8.0
Cc1oc(-c2ccc(Cl)cc2)cc1-c1nn2c(-c3ccoc3C)nnc2s1	28.8*	23.4*	1.1	7.1	-5.1	9.9
Cc1cc(N2Cc3ccccc3C2)ccc1C=O	8.6	-2.3	2.2	-9.9	7.6	9.4
CC1=CC(c2ccccc2)n2nnnc2N1 (configuration not stated)	-1.2	35.4*	-0.3	1.1	-1.9	-13.1
O=C(NCc1ccco1)C1CCN(S(=O)(=O)c2ccccc2C(F)(F)F)CC1	-3.1	-0.3	-3.1	-0.6	-4.5	-1.5
Cc1ccc(-c2cc3nc(C)cc(C)n3n2)cc1	-2.0	2.5	2.8	-2.0	4.4	7.0
CCn1c(=O)c(C(=O)Nc2ncccc2C)c(O)c2ccccc21	2.8	0.3	1.4	-5.8	2.3	7.9
CCc1ccccc1-c1cc(C(=O)OC)c2n(c1=O)CCC2	-0.1	-0.1	x	-2.4	x	x
Cc1ccc(C2=CCN(C)C(=O)N2c2ccc([N+](=O)[O-])cc2)cc1	-2.6	-0.9	x	-0.3	x	x
CCC(C)n1c(SC(C)C#N)nc2ccccc2c1=O (configuration not stated)	-0.6	27.6*	4.8	-1.4	21.6	-19.1
